High-throughput results from PubChem.
Apaf1 activ: human Apaf-1 activation; Apaf-1 apoptosome caspase-3 activation, DEVD-Rh110 fluorescence; active compounds read low; activity change, negative = activation, % at 20 µM; hit rate 0.31% among 330,000;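 active = activity change at or below -40% at 20 µM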
Target sequence (O14727 whole entry, looked up): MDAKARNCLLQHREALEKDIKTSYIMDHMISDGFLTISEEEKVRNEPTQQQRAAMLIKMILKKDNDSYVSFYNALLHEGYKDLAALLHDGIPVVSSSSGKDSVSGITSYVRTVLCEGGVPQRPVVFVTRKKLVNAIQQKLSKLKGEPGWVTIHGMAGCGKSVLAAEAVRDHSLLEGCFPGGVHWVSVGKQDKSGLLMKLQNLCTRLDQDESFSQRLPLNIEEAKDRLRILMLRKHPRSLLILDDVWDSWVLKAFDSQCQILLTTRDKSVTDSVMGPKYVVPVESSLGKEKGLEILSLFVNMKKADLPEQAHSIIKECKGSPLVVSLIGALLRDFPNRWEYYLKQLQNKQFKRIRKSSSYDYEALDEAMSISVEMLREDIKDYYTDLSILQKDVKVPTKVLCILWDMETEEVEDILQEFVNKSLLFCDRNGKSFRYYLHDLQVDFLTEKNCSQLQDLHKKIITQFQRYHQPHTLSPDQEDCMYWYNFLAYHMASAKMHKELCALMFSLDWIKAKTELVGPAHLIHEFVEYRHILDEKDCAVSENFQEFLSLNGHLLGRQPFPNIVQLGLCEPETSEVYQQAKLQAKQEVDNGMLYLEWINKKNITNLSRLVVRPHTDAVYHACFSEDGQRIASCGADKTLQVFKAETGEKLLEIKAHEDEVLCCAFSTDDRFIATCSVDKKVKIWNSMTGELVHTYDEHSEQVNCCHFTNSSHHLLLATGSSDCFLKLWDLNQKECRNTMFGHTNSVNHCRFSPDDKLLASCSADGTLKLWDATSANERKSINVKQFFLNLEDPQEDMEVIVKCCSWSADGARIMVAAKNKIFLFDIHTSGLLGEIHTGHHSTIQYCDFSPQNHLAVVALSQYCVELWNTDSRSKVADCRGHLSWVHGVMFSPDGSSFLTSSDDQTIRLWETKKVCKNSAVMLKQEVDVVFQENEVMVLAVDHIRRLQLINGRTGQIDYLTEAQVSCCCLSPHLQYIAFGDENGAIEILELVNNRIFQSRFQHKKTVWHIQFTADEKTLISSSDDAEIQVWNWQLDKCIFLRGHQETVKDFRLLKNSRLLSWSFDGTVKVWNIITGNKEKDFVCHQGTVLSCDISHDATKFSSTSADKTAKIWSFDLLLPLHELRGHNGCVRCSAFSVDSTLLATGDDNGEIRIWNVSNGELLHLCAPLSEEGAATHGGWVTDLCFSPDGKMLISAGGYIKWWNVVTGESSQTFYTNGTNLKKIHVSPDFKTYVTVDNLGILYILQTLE
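System: Reconstituted apoptosome of Apaf-1, cytochrome c, caspase-9, procaspase-3 | Reagent: dATP, cytochrome c, and (Z-DEVD)2-Rh110 caspase-3 substrate | Times: 30 min compound preincubation and 50 min reaction, both room temperature | Detection: Caspase-3-released Rh110 fluorescence, 540 nm emission, 480 nm excitation | Measure: Caspase-3 activity via Apaf-1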
Rh110 act interf: Rh110 signal interference in Apaf-1 activator counter-screen. Rh110 fluorescence interference, quenched caspase reaction, Ex480/Em540. shares compounds with Apaf1 activ. 980 tested, under 10 active. fluorescence interference (activity change), % at 20 µM, hits read low;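 active = mean activity change at or below -40% when tested at 20 µM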
Apaf-1 act conf2: confirmation of human Apaf-1 activators; shares compounds with Apaf1 activ; reconstituted apoptosome caspase-3 activity, DEVD-Rh110 fluorescence; active compounds read low; activity change, negative = activation, % at 20 µM; hit rate 5% among 980; AID 504617;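 active = mean activity change at or below -40%, meaning activation of 40% or more, at 20 µM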
* marks the source's active call; other numbers are inactive results; . = not tested or not shown. The list is a sample of the results.

SMILES	Apaf1 activ	Rh110 act interf	Apaf-1 act conf2
CSc1ccc(CN(C)C(=O)CSCC(=O)Nc2cc(C)on2)cc1	48	.	.
CCN(Cc1ccccc1)S(=O)(=O)c1ccc(C(=O)N(CCCN(C)C)c2nc3cc(OC)ccc3s2)cc1	40	.	.
O=[N+]([O-])c1ccc(/C=C/c2ccc3cccc([N+](=O)[O-])c3n2)cc1	-107*	-8	11
O=C(CCn1c2c(c3ccccc31)CCCC2)NNC(=O)c1ccc(Cl)c([N+](=O)[O-])c1	89	.	.
Cc1cccc(Oc2nc(-c3ccccn3)nc3ccccc23)c1	-553*	12	12
CC(=O)c1ccc(NC(=O)CSc2cn[nH]n2)cc1	-294*	-4	11
O=C(N/N=C/c1ccc(-c2ccccc2[N+](=O)[O-])o1)[C@H]1C[C@@H]1c1ccccc1	68	.	.
COC(=O)c1ccccc1S(=O)(=O)N1CCC(C(=O)N2CCC2)CC1	55	.	.
CN(C)C/C=C/C(=O)Nc1cccc(-c2c[nH]c3ncnc(Oc4ccc(NC(=O)CC(=O)Nc5ccc(F)cc5)cc4F)c23)c1	63	.	.
CN1CCN(CCCNC(=O)c2cc3c(-c4ccc(Cl)cc4)nn(C)c3s2)CC1	43	.	.
CCCCCCCNC(=O)C1(CC2CC(c3cccc(Br)c3)=NO2)CCNCC1 (stereo unspecified)	46	.	.
CCn1cc(C(=O)Nc2ccc(NC(=O)c3ccco3)cc2)c(=O)c2ccc(C)nc21	-59*	-8	-4
C#CCOCCOCCOCCNc1nc(N2CCN(C(=O)CCCCCCCCCCNC(=O)[C@H](CCCCN)n3cc(CCO)nn3)CC2)nc(N2CCN(C(=O)CCCCCCCCCCNC(=O)[C@H](CCCCN)n3cc(CCO)nn3)CC2)n1	64	.	.
O=C(NC1CCS(=O)(=O)C1)Oc1ccccc1 (stereo unspecified)	51	.	.
CCOC(=O)N1CCN(S(=O)(=O)N2CCCC(C(=O)NCCCN3CCCCC3CC)C2)CC1 (stereo unspecified)	-61*	1	18
CCN(Cc1ccncc1)C(=O)c1ccc(Br)o1	-613*	-1	8
COC(=O)C1=C(C)N(Cc2ccccc2)C(=NCCc2c[nH]c3ccccc23)N[C@H]1c1cccc(F)c1	60	.	.
Cc1cccc(C)c1OCc1cc(C(=O)NCC2CCCCC2)no1	-57*	2	13
COc1cccc2c1[C@@H]1CN(CCCCn3c(=O)[nH]c4c(sc5ncc(-c6ccccc6)nc54)c3=O)C[C@@H]1CO2	48	.	.
Cc1coc2c1C(=O)C(=O)c1c-2ccc2c(C)cccc12	96	.	.
O=C(c1ccccc1)c1ccc2c(c1)OCCOCCOCCOCCO2	-208*	1	1
CC(=O)Oc1ccc(/C=C2/C(=O)N(c3ccccc3)N=C2C)cc1	91	.	.
COc1ccc2oc(C)c(C(=O)Cn3ccnc3)c2c1	-246*	17	16
CN(C)c1cccc2c1c(NC(=O)Nc1ccccc1)nn2C	82	.	.
O=C(NC1CC1)c1ccc(CS(=O)c2ccccc2)o1 (stereo unspecified)	-97*	3	9
SMILES	Apaf1 activ	Rh110 act interf	Apaf-1 act conf2
O=C(CCS(=O)(=O)c1ccc(Br)cc1)Nc1cc(F)ccc1F	-129*	.	.
CCN(CC)CCNC(=O)c1ccc(NC(=O)c2cn(-c3ccc(F)cc3)nc2-c2cccc(OC)c2)cc1	45	.	.
COc1ccc(C2=NCN(c3ccc(C)cc3)C(=S)N2)cc1	-555*	9	17
S=C(Nc1ccc(N2CCOCC2)cc1)Nc1ccc2nc(-c3ccco3)c(-c3ccco3)nc2c1	41	.	.
COc1ccc(C2=Nn3c(nnc3-c3ccccc3F)SC2)cc1OC1CCCC1	47	.	.
Cc1ccc(CN2CC(C(=O)N3CCN(S(=O)(=O)c4ccc(C)cc4C)CC3)CC2=O)cc1 (stereo unspecified)	48	.	.
COc1ccc(-c2noc(-c3ccccc3C(=O)NCc3ccco3)n2)cc1OC	-324*	4	-4
Oc1ccc(C[C@@H]2CNCCN2CCC23CC4CC(CC(C4)C2)C3)cc1	47	.	.
O=C(NCc1ccccc1)c1ccc(CN(c2ccccn2)S(=O)(=O)c2ccccc2)cc1	-115*	4	2
CSc1nncc(/C(C)=N\Nc2ccccc2)n1	70	.	.
CCN1C(=O)CC(c2ccccc2)N(C2CCCC2)c2nc(Nc3ccc(C(=O)NC4CCN(C)CC4)cc3OC)ncc21 (stereo unspecified)	70	.	.
O=C1C=C(Nc2ccc(F)cc2)c2ccccc2C1=O	87	.	.
CCn1cc(C(=O)NCCCOC)c(=O)c2cc(S(=O)(=O)N(C)C)ccc21	-303*	-5	8
CCSc1ccc2c(c1)N(CCCN1CCN(C)CC1)c1ccccc1S2	57	.	.
Cc1c(CCC(C)C)c(=O)n2c([nH]c3ccccc32)c1C#N	60	.	.
O=C(Nc1ccc2ccccc2n1)Nc1cccs1	-58*	-1	14
O=C(COC(=O)c1cc(Cl)ccc1Cl)NCCN1C(=O)CSC1=O	43	.	.
c1ccc2c(c1)CCN(C1=Nc3cccc4cccc1c34)C2	43	.	.
CCN1CCN(CCc2nc3cc(NC(=O)COc4ccccc4)ccc3n2C)CC1	51	.	.
O=c1[nH]c(Nc2ccccc2)cc2cc(Br)ccc12	98	.	.
CC[C@]12c3[nH]c4ccc(OC)cc4c3CCN1C(=O)C(CC(=O)NC/C=C(\C)CCC=C(C)C)C[C@@H]2C(=O)N1CCN(C(=O)c2ccco2)CC1 (stereo partly specified)	40	.	.
Cc1oc2c(c1C(=O)N1CCC(C)CC1)C(=O)c1ccccc1C2=O	42	.	.
CC(=O)C1=C(C)OC2(O)c3ccccc3C(=O)C12O (stereo unspecified)	93	.	.
COc1cc2ccccc2cc1C(=O)Nc1sc2c(c1C(N)=O)CCN(C(C)C)C2	51	.	.
COc1ccc(Cl)cc1C(=O)NNC(=O)COC(=O)c1ccc(Br)o1	-41*	11	13
SMILES	Apaf1 activ	Rh110 act interf	Apaf-1 act conf2
N#Cc1cccc(S(=O)(=O)N2CCN(c3ccnc4cc(Cl)ccc34)CC2)c1	-135*	3	9
O=C1Cc2ccccc2C(=O)N1Cc1ccccc1	52	.	.
Cc1[nH]n(-c2ccccc2)c(=O)c1N=Nc1nccs1	73	.	.
COc1ccccc1-n1ccnc1SCC(=O)NCc1ccco1	-146*	16	19
CCCCCCCCCCOC(=O)Cn1c(COc2ccccc2)[n+](C)c2ccccc21	73	.	.
CC1(C)C(C(=O)OCC(Cl)(Cl)Cl)N2C(=O)C(NC(=O)Cc3ccccc3)C2S1=O (stereo unspecified)	-85*	0	12
CN1CCc2cc3c(c4c2[C@H]1[C@H](O)c1ccccc1-4)OCO3	48	.	.
CNC[C@H](Cc1cccc2ccccc12)NC[C@H](CCSC)NCC1CCC(C(C)(C)C)CC1 (stereo partly specified)	65	.	.
CCOCCCNC(=O)COc1ccc(OC)cc1	-293*	12	12
CCC1CCCCN1C(=O)COc1ccc(N(C)S(=O)(=O)c2ccc(C)cc2)cc1 (stereo unspecified)	51	.	.
CCc1ccc(OCC(=O)N/N=C2\CC(=O)c3ccccc32)cc1	84	.	.
